ChEMBL document CHEMBL1130131, “12,13-isotaxanes: synthesis of new potent analogs and X-ray crystallographic confirmation of structure” (J Med Chem, 1997)

Legend:
A2780 = assay: Concentration of compound to inhibit the growth of human A2780 ovarian carcinoma cells(in vitro); format: functional, cell-based
B16 = assay: Concentration inducing 20% mitotic index for mitotic block in murine B16 melanoma cells; format: functional, Mus musculus
Procedure, shortened: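 B16 melanoma cells were treated in culture, and mitotic index was measured by a method adapted from earlier work. The value is the drug concentration giving a 20% mitotic index.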

Mus musculus [1] = assay: % T/C(is ratio of median survival time in the group receiving the optimal dose to median survival time in the vehicle control group X 100.) is measured in B16 melanoma cells at the dose of 50 ng/kg on the days 1 and 3(experiment 1); format: functional
Procedure, shortened: (§1)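 B6D2F1 mice bearing intraperitoneally implanted B16 melanoma (method adapted from earlier work); test agent given iv on days 1 and 3, optimal total dose reported in ng/kg. %T/C = median survival time of the optimal-dose group divided by median survival time of the vehicle control group × 100. Values are individual results from two separate experiments.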

Mus musculus [2] = assay: % T/C(is ratio of median survival time in the group receiving the optimal dose to median survival time in the vehicle control group X 100.) is measured in B16 melanoma cells at the dose of 50 ng/kg on the days 1 and 3(experiment 2); format: functional; procedure, shortened: as §1
Mus musculus [3] = assay: % T/C was measured in B6D2F1 mice bearing ip-implanted B16 melanoma cells at the dose of 100n g/kg on the days 1 and 3; format: functional
Procedure, shortened: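 B6D2F1 mice bearing intraperitoneally implanted B16 melanoma received compound iv on days 1 and 3, with the total dose stated. %T/C = median survival time at the optimal dose ÷ median survival time of vehicle-treated controls × 100. The method was adapted from earlier work.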

| Compound | IC50 (A2780) | Concentration giving 20% mitotic index (B16) | T/C (Mus musculus [1]) | T/C (Mus musculus [2]) | T/C (Mus musculus [3]) |
| --- | --- | --- | --- | --- | --- |
| CC(=O)O[C@H]1C(=O)[C@]2(C)C=CC3OC[C@@]3(OC(C)=O)C2[C@H](OC(=O)c2ccccc2)[C@]2(O)CC(OC(=O)[C@H](O)[C@@H](NC(=O)OC(C)(C)C)c3ccccc3)=C(C)C1C2(C)C (some centres undefined) | 1.2 nM | 10 nM | 181% | 181% | – |
| CC(=O)O[C@@]12COC1C[C@@H]1C[C@@]13C(=O)[C@H](O)C1C(C)=C(OC(=O)[C@H](O)[C@@H](NC(=O)OC(C)(C)C)c4ccccc4)C[C@@](O)([C@@H](OC(=O)c4ccccc4)C23)C1(C)C (some centres undefined) | 1.9 nM | 7 nM | 184% | 210% | – |
| CC(=O)O[C@H]1C(=O)[C@]2(C)C=CC3OC[C@@]3(OC(C)=O)C2[C@H](OC(=O)c2ccccc2)[C@]2(O)CC(OC(=O)[C@H](O)[C@@H](NC(=O)NC(C)(C)C)c3ccccc3)=C(C)C1C2(C)C (some centres undefined) | 0.5 nM | 10 nM | 232% | 241% | – |
| CC(=O)O[C@H]1C(=O)[C@]23C[C@H]2CC2OC[C@@]2(OC(C)=O)C3[C@H](OC(=O)c2ccccc2)[C@]2(O)CC(OC(=O)[C@H](O)[C@@H](NC(=O)NC(C)(C)C)c3ccccc3)=C(C)C1C2(C)C (some centres undefined) | 0.6 nM | 10 nM | 213% | 225% | – |
| CC(=O)O[C@@]12CO[C@@H]1C[C@H](O)[C@@]1(C)C(=O)[C@H](O)C3=C(C)[C@@H](OC(=O)[C@H](O)[C@@H](NC(=O)OC(C)(C)C)c4ccccc4)C[C@@](O)([C@@H](OC(=O)c4ccccc4)[C@H]21)C3(C)C.O.O.O [DOCETAXEL] | 1.8 nM | 15 nM | – | – | 177% |
